Assay results: ChEMBL document CHEMBL2040750, “Hybrids of ravuconazole: synthesis and biological evaluation” (2012)
≈ marks a conversion by molar mass, not a printed value. Calls of active or inactive are those of the source. No cut-off for these calls is given here.

How the values were obtained:
Assay type in all cases: functional
Staphylococcus aureus [1] = test: Antibacterial activity Staphylococcus aureus NCIM 2079 at 100 ug/disc by agar-well diffusion assay
Outline: (§1)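 Agar-well diffusion screen against standard strains. Zone of inhibition is the read-out. Chloramphenicol, nystatin and ravuconazole were run as positive controls.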

Bacillus subtilis [2] = test: Antibacterial activity Bacillus subtilis NCIM 2250 at 100 ug/disc by agar-well diffusion assay; conditions: for zone of inhibition at 100 µg/disc: read-out: DIZ; outline: as §1
Candida albicans [3] = test: Antifungal activity Candida albicans NCIM 3471 at 100 ug/disc by agar-well diffusion assay; conditions: for zone of inhibition at 100 µg/disc: read-out: DIZ; outline: as §1
Staphylococcus aureus [4] = test: Antibacterial activity Staphylococcus aureus NCIM 2079 after 24 hrs by NCCLS method
Outline: (§2)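 Broth microdilution MIC per NCCLS. Compounds dissolved in DMSO, serially diluted in growth medium, incubated at 37 °C. Read at 24 h for bacteria and 24–72 h for fungi. MIC90 taken as the first well with about 90% growth reduction relative to the drug-free well.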

Escherichia coli [5] = test: Antibacterial activity Escherichia coli NCIM 2109 after 24 hrs by NCCLS method; outline: as §2
Aspergillus niger [6] = test: Antifungal activity Aspergillus niger NCIM 545 after 24 to 72 hrs by NCCLS method; outline: as §2
Pseudomonas aeruginosa [7] = test: Antibacterial activity Pseudomonas aeruginosa NCIM 2036 after 24 hrs by NCCLS method; outline: as §2
Aspergillus niger [8] = test: Antifungal activity Aspergillus niger NCIM 545 at 100 ug/disc by agar-well diffusion assay; conditions: for zone of inhibition at 100 µg/disc: read-out: DIZ; outline: as §1
Candida albicans [9] = test: Antifungal activity Candida albicans NCIM 3471 after 24 to 72 hrs by NCCLS method; outline: as §2
Pseudomonas aeruginosa [10] = test: Antibacterial activity Pseudomonas aeruginosa NCIM 2036 at 100 ug/disc by agar-well diffusion assay; outline: as §1
Escherichia coli [11] = test: Antibacterial activity Escherichia coli NCIM 2109 at 100 ug/disc by agar-well diffusion assay; conditions: for zone of inhibition at 100 µg/disc: read-out: DIZ; outline: as §1
Bacillus subtilis [12] = test: Antibacterial activity Bacillus subtilis NCIM 2250 after 24 hrs by NCCLS method; outline: as §2

Compound | MIC (Staphylococcus aureus [4]) | MIC (Escherichia coli [5]; NCIM 2109, 24 h) | MIC (Aspergillus niger [6]) | MIC (Pseudomonas aeruginosa [7]) | MIC (Candida albicans [9]) | MIC (Bacillus subtilis [12]) | MIC (Escherichia coli [5]) | MIC (Bacillus subtilis [12]; NCIM 2250, 24 h) | MIC (Pseudomonas aeruginosa [7]; NCIM 2036, 24 h) | diameter of the inhibition zone (DIZ) (Staphylococcus aureus [1]) | diameter of the inhibition zone (DIZ) (Bacillus subtilis [2]) | diameter of the inhibition zone (DIZ) (Candida albicans [3]) | diameter of the inhibition zone (DIZ) (Aspergillus niger [8]) | diameter of the inhibition zone (DIZ) (Pseudomonas aeruginosa [10]) | zone of inhibition at 100 µg/disc (Escherichia coli [11]) | zone of inhibition at 100 µg/disc (Candida albicans [3]) | zone of inhibition at 100 µg/disc (Aspergillus niger [8]) | diameter of the inhibition zone (DIZ) (Escherichia coli [11]) | zone of inhibition at 100 µg/disc (Bacillus subtilis [2]) | zone of inhibition at 100 µg/disc (Pseudomonas aeruginosa [10]; read-out: DIZ)
O=[N+]([O-])c1ccc(-c2csc(N/N=C(/Cn3cncn3)c3ccc(Br)cc3)n2)cc1 | inactive | > 64 µg/mL | inactive | inactive | inactive | inactive |  |  |  | inactive | inactive | inactive | inactive | inactive | 14 mm |  |  |  |  | 
O=[N+]([O-])c1ccc(/C(Cn2cncn2)=N\Nc2nc(-c3ccc(F)cc3)cs2)cc1 | inactive |  | > 64 µg/mL | inactive | > 64 µg/mL |  | inactive | > 64 µg/mL |  | inactive |  |  |  | inactive |  | 11.2 mm | 14.4 mm | inactive | 11.3 mm | 
O=[N+]([O-])c1ccc(-c2csc(N/N=C(/Cn3cncn3)c3ccc(Cl)cc3)n2)cc1 | inactive | > 64 µg/mL | > 64 µg/mL | inactive | > 64 µg/mL |  |  | > 64 µg/mL |  | inactive |  |  |  | inactive | 10.6 mm | 11.7 mm | 14.5 mm |  | 12.2 mm | 

Further compounds by falling MIC (Aspergillus niger [6]), results first:

MIC (Staphylococcus aureus [4]) | MIC (Escherichia coli [5]; NCIM 2109, 24 h) | MIC (Aspergillus niger [6]) | MIC (Pseudomonas aeruginosa [7]) | MIC (Candida albicans [9]) | MIC (Bacillus subtilis [12]) | MIC (Escherichia coli [5]) | MIC (Bacillus subtilis [12]; NCIM 2250, 24 h) | MIC (Pseudomonas aeruginosa [7]; NCIM 2036, 24 h) | Compound | diameter of the inhibition zone (DIZ) (Staphylococcus aureus [1]) | diameter of the inhibition zone (DIZ) (Bacillus subtilis [2]) | diameter of the inhibition zone (DIZ) (Candida albicans [3]) | diameter of the inhibition zone (DIZ) (Aspergillus niger [8]) | diameter of the inhibition zone (DIZ) (Pseudomonas aeruginosa [10]) | zone of inhibition at 100 µg/disc (Escherichia coli [11]) | zone of inhibition at 100 µg/disc (Candida albicans [3]) | zone of inhibition at 100 µg/disc (Aspergillus niger [8]) | diameter of the inhibition zone (DIZ) (Escherichia coli [11]) | zone of inhibition at 100 µg/disc (Bacillus subtilis [2]) | zone of inhibition at 100 µg/disc (Pseudomonas aeruginosa [10]; read-out: DIZ)
inactive | > 64 µg/mL | 64 µg/mL (≈ 124 µM) |  | inactive | inactive |  |  | 32 µg/mL (≈ 62.2 µM) | Fc1ccc(/C(Cn2cncn2)=N\Nc2nc(-c3cc(C(F)(F)F)cc(C(F)(F)F)c3)cs2)cc1 | inactive | inactive | inactive |  |  | 14.9 mm |  | 13.8 mm |  |  | 23.9 mm
inactive |  | 32 µg/mL (≈ 73.1 µM) | inactive | 1 µg/mL (≈ 2.29 µM) | inactive | inactive |  |  | C[C@@H](c1nc(-c2ccc(C#N)cc2)cs1)[C@](O)(Cn1cncn1)c1ccc(F)cc1F [RAVUCONAZOLE] | inactive | inactive |  |  | inactive |  | 28.6 mm | 20.2 mm | inactive |  | 
